Data published in ChEMBL document CHEMBL4024749, “Discovery of 3,5-Diphenyl-4-methyl-1,3-oxazolidin-2-ones as Novel, Potent, and Orally Available Δ-5 Desaturase (D5D) Inhibitors” (J Med Chem, 2017).
Blank lines part the entries; values can stand above or below the molecule they belong to.

Experiments:
[1] = Drug level in human hepatocytes treated with 5-(4-Fluorophenyl)-3-(3-methoxyphenyl)-1,3-oxazolidin-2-one by LC-MS/MS analysis; assay type: ADME, cell-based, Hepatocyte
Liver [2] = experiment: Metabolic stability in human liver microsomes; assay type: ADME, microsome
[3] = molecular target: Acyl-CoA (8-3)-desaturase (Homo sapiens, UniProt O60427); experiment: Inhibition of D5D in human HepG2 cells assessed as [14C]AA formation from [14C]DGLA preincubated for 30 mins followed by [14C]eicosatrienoic acid addition measured after 3 hrs by TLC analysis; assay type: cell-based
Outline: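 HepG2 plated at 1 × 10^5 cells/well, cultured overnight in DMEM/10% FBS, PBS-washed, then preincubated 30 min at 37 °C with compound in DMEM with penicillin/streptomycin and 0.3% BSA. 0.1 μCi [14C]eicosatrienoic acid added and cells incubated 3 h at 37 °C; lipids saponified overnight at 55 °C with NaOH, acidified, extracted with chloroform/MeOH, separated by TLC.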

[4] = molecular target: Acyl-CoA (8-3)-desaturase (Rattus norvegicus, UniProt Q920R3); experiment: Displacement of [3H]T-3364366 from D5D in rat liver microsomal membrane preincubated for 15 mins followed by radioligand addition measured after 150 mins by TopCount microscintillation counting assay; assay type: cell membranes
Outline: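 Rat liver microsome fraction (30 μg/well) preincubated 15 min with test compound at room temperature in 10 mM Tris-HCl pH 7.5, 100 mM KCl, 10 mM NaF buffer, 200 μL/well; bound ligand trapped on GF/C filters, washed 5× with ice-cold buffer, counted by scintillation. Nonspecific binding with 10 μM unlabeled T-3364366; IC50 from three-parameter logistic fit.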

Mus musculus [5] = experiment: In vivo inhibition of D5D in C57BL/6J mouse liver assessed as decrease in AA/DGLA ratio by measuring inhibition index at 3 mg/kg, qd administered via oral gavage for 4 days by HPLC analysis relative to control; assay type: functional; conditions: 96 h
Outline: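 Male C57BL/6J mice, 7–9 weeks old, on normal chow, individually caged; 3 mg/kg suspension in 0.5% methylcellulose by gavage each morning at 10 mL/kg for 4 days. Liver taken next morning; phospholipid fraction from about 40 mg tissue labeled, AA and DGLA measured by HPLC; AA/DGLA decrease versus vehicle group taken as 100%.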

[6] = AUC (0 to 8 hrs) in mouse at 0.1 mg/kg, iv or 1 mg/kg, po; assay type: ADME, organism-based; conditions: in vivo
[7] = MRT (0 to 8 hrs) in mouse at 0.1 mg/kg, iv or 1 mg/kg, po measured; assay type: ADME, organism-based; conditions: in vivo
CYP2C9 = CYP2C9 (Homo sapiens, UniProt P11712); experiment: Inhibition of CYP2C9 (unknown origin) at 10 uM
[8] = Oral bioavailability in mouse at 0.1 mg/kg, iv or 1 mg/kg administered as cassette dose up to 8 hrs; assay type: ADME, organism-based; conditions: in vivo
[9] = MRT (0 to 8 hrs) in mouse at 1 mg/kg, po administered as cassette dose; assay type: ADME, organism-based; conditions: in vivo
Mus musculus [10] = experiment: In vivo inhibition of D5D in C57BL/6J mouse liver assessed as decrease in AA/DGLA ratio by measuring inhibition index at 3 mg/kg, qd administered via oral gavage for 4 days by HPLC analysis relative to control; conditions: 96 h
[11] = AUC (0 to 8 hrs) in mouse at 1 mg/kg, po administered as cassette dose; assay type: ADME, organism-based; design: time < 8 hr, dose 1 mg/kg, route oral; conditions: in vivo
[12] = Drug level in mouse hepatocytes treated with 5-(4-Fluorophenyl)-3-(3-methoxyphenyl)-1,3-oxazolidin-2-one by LC-MS/MS analysis; assay type: ADME, cell-based, Hepatocyte
Liver [13] = experiment: Metabolic stability in mouse liver microsomes; assay type: ADME, microsome
Canis familiaris = experiment: Cardiotoxicity in dog at 5 mg/kg, iv by ECG analysis; assay type: toxicity, organism-based, Canis lupus familiaris; conditions: in vivo
hERG (KCNH2) = hERG (KCNH2) (Homo sapiens, UniProt Q12809); experiment: Inhibition of human ERG at 10 uM by patch clamp assay
[14] = Cmax in dog at 5 mg/kg, iv; assay type: ADME, organism-based, Canis lupus familiaris; design: dose 5 mg/kg, route intravenous; conditions: in vivo
Cytochrome P450 2D6 = Cytochrome P450 2D6 (Homo sapiens, UniProt P10635); experiment: Inhibition of CYP2D6 (unknown origin); assay type: ADME
Cytochrome P450 2C9 = Cytochrome P450 2C9 (Homo sapiens, UniProt P11712); experiment: Inhibition of CYP2C9 (unknown origin); assay type: ADME
[15] = Ratio of Cmax in dog ECG model at 5 mg/kg, iv to Cmax in ApoE knockout mouse at 1 mg/kg, po qd dosed via gavage for 2 weeks; assay type: ADME, organism-based; conditions: in vivo, 336 h
[16] = Induction of CYP3A (unknown origin); assay type: ADME; conditions: human
Mus musculus [17] = experiment: In vivo inhibition of D5D in ApoE knockout mouse assessed as decrease in AA/DGLA ratio at 0.3 mg/kg, po qd dosed via gavage for 2 weeks by HPLC analysis; assay type: functional; conditions: 336 h
Outline: (§1)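 ApoE KO mice, 13 weeks old, fed Western diet for 2 weeks; from day after diet start, dosed by gavage each morning at 10 mL/kg with suspension (0.3–3 mg/kg). Livers taken morning after final dose; phospholipid AA and DGLA measured by HPLC after labeling; AA/DGLA decrease relative to vehicle group as 100%.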

Mus musculus [18] = experiment: In vivo inhibition of D5D in ApoE knockout mouse assessed as decrease in AA/DGLA ratio at 1 mg/kg, po qd dosed via gavage for 2 weeks by HPLC analysis; assay type: functional; conditions: 336 h; outline: as §1
Mus musculus [19] = experiment: In vivo inhibition of D5D in ApoE knockout mouse assessed as decrease in AA/DGLA ratio at 3 mg/kg, po qd dosed via gavage for 2 weeks by HPLC analysis; assay type: functional; conditions: 336 h; outline: as §1
[20] = Cmax in ApoE knockout mouse at 1 mg/kg, po qd dosed via gavage for 2 weeks by HPLC analysis; assay type: ADME, organism-based; design: dose 1 mg/kg, route oral; conditions: in vivo
Cytochrome P450 2C8 = molecular target: T1, Cytochrome P450 2C8 (Homo sapiens, UniProt P10632); experiment: Inhibition of CYP2C8 (unknown origin); assay type: ADME
T1 sequence (P10632 whole entry): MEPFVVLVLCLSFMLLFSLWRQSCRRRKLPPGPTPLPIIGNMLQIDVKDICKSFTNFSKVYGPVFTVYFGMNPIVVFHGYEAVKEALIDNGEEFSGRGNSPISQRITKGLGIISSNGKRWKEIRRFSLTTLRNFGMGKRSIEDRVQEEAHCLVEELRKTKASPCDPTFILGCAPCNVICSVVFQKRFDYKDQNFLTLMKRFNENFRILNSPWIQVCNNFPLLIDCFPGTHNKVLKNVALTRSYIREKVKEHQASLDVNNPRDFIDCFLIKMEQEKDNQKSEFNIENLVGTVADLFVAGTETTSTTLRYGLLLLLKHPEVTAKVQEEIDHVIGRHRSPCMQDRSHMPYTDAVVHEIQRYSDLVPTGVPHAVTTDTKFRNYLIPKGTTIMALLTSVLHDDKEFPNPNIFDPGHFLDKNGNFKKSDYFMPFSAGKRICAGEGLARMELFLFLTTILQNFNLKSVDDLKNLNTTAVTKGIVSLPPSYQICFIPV

Cytochrome P450 3A4 = Cytochrome P450 3A4 (Homo sapiens, UniProt P08684); experiment: Inhibition of CYP3A4 (unknown origin); assay type: ADME
Chain of Cytochrome P450 3A4 (P08684 whole entry): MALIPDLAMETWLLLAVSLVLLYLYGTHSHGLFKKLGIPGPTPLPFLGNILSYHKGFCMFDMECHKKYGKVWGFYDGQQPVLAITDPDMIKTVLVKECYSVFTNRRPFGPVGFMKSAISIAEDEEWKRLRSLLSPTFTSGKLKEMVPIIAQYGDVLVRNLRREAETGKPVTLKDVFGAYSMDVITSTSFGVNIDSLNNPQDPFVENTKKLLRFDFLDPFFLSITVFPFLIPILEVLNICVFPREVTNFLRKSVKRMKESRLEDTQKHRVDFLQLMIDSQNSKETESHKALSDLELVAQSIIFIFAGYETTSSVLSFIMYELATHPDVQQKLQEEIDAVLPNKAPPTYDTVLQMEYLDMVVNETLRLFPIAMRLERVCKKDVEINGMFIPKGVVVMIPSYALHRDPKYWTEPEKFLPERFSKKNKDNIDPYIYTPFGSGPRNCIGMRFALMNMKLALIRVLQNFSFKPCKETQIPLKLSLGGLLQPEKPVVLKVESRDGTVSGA

Chain of Acyl-CoA (8-3)-desaturase (Homo sapiens, UniProt O60427) (O60427 whole entry): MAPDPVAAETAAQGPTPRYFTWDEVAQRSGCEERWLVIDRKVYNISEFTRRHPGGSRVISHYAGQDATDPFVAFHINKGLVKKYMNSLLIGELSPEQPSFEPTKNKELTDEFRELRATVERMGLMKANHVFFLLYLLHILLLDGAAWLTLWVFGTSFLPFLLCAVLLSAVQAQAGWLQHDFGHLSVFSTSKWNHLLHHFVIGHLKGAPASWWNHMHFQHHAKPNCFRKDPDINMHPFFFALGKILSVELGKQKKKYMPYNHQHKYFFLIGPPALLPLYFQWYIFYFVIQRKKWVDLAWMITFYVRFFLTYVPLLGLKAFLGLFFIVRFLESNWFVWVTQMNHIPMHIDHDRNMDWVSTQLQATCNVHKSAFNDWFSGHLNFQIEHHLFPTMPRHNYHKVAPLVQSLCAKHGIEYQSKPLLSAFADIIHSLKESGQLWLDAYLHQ
Chain of Acyl-CoA (8-3)-desaturase (Rattus norvegicus, UniProt Q920R3) (Q920R3 whole entry): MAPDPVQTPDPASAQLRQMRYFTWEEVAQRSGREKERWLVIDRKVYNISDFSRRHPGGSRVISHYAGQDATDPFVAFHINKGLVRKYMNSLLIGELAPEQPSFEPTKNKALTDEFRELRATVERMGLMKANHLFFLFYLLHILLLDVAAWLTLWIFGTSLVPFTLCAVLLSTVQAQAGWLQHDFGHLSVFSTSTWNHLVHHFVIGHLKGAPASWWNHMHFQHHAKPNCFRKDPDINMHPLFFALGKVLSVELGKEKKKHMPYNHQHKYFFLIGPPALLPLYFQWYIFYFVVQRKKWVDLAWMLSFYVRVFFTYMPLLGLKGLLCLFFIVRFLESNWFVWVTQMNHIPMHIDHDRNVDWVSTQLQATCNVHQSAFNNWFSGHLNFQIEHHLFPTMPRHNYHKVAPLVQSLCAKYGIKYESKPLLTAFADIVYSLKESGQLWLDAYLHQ
Chain of CYP2C9 (P11712 whole entry): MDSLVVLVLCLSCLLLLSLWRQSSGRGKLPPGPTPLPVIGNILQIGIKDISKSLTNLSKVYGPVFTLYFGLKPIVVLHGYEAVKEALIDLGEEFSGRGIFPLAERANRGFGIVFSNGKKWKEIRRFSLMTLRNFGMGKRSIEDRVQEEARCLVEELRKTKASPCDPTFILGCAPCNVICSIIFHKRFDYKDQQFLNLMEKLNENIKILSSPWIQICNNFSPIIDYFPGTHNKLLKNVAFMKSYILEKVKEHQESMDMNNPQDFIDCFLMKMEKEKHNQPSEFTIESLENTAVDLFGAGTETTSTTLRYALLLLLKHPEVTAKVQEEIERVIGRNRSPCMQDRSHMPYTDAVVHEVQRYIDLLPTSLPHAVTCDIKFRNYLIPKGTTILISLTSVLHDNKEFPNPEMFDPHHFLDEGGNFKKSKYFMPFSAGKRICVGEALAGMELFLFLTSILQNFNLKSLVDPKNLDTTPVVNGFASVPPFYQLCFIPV
Chain of Cytochrome P450 2D6 (P10635 whole entry): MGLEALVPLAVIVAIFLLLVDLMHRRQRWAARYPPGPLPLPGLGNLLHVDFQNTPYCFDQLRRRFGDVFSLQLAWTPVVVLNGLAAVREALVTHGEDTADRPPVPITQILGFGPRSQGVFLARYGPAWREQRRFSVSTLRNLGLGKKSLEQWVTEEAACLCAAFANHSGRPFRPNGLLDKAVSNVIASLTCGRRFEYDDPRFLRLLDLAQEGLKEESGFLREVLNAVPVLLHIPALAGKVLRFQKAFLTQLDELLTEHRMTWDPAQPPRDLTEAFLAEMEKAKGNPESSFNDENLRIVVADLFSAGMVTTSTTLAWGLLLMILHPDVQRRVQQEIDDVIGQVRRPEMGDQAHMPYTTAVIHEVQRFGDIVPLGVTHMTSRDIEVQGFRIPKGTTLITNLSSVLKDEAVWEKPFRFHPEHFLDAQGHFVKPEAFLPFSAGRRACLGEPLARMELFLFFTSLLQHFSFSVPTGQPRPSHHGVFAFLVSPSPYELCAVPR
Chain of hERG (KCNH2) (Q12809 whole entry): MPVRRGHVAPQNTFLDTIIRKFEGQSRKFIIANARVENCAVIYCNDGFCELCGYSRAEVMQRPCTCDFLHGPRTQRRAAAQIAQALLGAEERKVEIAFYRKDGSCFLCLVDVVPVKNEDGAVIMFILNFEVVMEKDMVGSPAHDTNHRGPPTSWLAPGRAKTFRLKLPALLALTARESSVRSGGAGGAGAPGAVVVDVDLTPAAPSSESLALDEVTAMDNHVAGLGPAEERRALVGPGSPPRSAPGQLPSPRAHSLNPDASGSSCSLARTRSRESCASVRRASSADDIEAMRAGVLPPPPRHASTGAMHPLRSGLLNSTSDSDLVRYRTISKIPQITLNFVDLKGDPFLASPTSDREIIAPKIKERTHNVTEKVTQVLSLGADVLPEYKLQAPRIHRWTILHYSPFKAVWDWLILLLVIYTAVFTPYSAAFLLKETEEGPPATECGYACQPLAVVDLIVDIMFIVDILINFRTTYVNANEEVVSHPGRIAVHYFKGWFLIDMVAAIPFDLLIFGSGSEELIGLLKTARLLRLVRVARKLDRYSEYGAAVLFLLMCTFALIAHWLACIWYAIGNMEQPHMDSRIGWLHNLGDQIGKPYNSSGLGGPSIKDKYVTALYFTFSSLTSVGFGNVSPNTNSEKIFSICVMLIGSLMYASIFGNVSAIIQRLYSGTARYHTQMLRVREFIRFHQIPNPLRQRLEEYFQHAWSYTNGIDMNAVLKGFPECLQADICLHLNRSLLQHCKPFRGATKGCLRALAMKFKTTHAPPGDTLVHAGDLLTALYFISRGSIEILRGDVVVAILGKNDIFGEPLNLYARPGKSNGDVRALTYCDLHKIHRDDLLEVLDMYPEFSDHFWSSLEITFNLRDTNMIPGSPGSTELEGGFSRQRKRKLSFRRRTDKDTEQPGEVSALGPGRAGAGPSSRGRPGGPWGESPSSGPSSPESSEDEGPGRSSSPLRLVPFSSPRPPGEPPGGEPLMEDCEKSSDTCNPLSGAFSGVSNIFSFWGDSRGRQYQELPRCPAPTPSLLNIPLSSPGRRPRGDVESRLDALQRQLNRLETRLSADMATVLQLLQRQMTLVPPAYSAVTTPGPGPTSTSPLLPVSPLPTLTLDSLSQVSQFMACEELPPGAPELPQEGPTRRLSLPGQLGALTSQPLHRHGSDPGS
Chain of Cytochrome P450 2C9 (P11712 whole entry): as the sequence (P11712 whole entry) above

Structure (SMILES): O=C1OC(c2ccc(F)cc2)CN1c1cccc(O)c1 (centres undefined)
- Drug metabolism [1]: Metabolite_Detected

Structure (SMILES): O=C1OC(c2ccc(F)cc2)CN1c1cccc(F)c1 (racemic)
- Stability (Liver [2]): 81 µL/min/mg
- IC50 [3]: 170 nM
- IC50 [4]: 51 nM

Structure (SMILES): C[C@H]1[C@H](c2ccc(F)cc2)OC(=O)N1c1cc(Cl)cc(C#N)c1
- inhibition in vivo at 3 mg/kg (Mus musculus [5]): 71%
- AUC(0-t) [6]: 974 ng·h/mL
- MRT last [7]: 4.2 h
- inhibition at 10 µM (CYP2C9): 44.2%
- IC50 [3]: 0.52 nM
- bioavailability [8]: 74.4%
- IC50 [4]: < 1 nM

Structure (SMILES): C[C@H]1[C@H](c2ccc(F)cc2)OC(=O)N1c1cc(F)cc(C#N)c1 (racemic)
- MRT last [9]: 3.8 h
- inhibition in vivo at 3 mg/kg (Mus musculus [10]): 63%
- AUC(0-t) at 8 h [11]: 1200 ng·h/mL
- IC50 [3]: 3.7 nM
- bioavailability [8]: 61%
- IC50 [4]: 4 nM

Structure (SMILES): N#Cc1cccc(N2C[C@@H](c3ccc(F)cc3)OC2=O)c1
- IC50 [4]: > 10000 nM

Structure (SMILES): O=C1OC(c2ccc(F)cc2)CN1Cc1ccc(Cl)cc1Cl (racemic)
- IC50 [3]: 150 nM
- IC50 [4]: 79 nM

Structure (SMILES): COc1ccc(CN(C)C(=O)c2ccc3c(c2)OCO3)c(OC)c1
- IC50 [4]: 310 nM

Structure (SMILES): C[C@H]1[C@H](c2ccc(F)cc2)OC(=O)N1c1cc(C#N)cc(C#N)c1
- Activity (Canis familiaris): Non-Toxic
- inhibition at 10 µM (hERG (KCNH2)): 30.7%
- inhibition in vivo at 3 mg/kg (Mus musculus [5]): 74%
- Cmax [14]: 7150 ng/mL
- AUC(0-t) [6]: 891 ng·h/mL
- inhibition (INH) (Cytochrome P450 2D6): Not Active
- inhibition (INH) (Cytochrome P450 2C9): Not Active
- MRT last [7]: 4 h
- Ratio [15]: > 25
- inhibition at 10 µM (CYP2C9): 28.5%
- Activity [16]: Not Active
- IC50 [3]: 1.5 nM
- bioavailability [8]: 53.3%
- IC50 [4]: 1.5 nM
- inhibition in vivo at 0.3 mg/kg (Mus musculus [17]): 61%
- inhibition in vivo at 1 mg/kg (Mus musculus [18]): 67%
- inhibition in vivo at 3 mg/kg (Mus musculus [19]): 66%
- Cmax [20]: 280 ng/mL
- inhibition (INH) (Cytochrome P450 2C8): Not Active
- inhibition (INH) (Cytochrome P450 3A4): Not Active

Structure (SMILES): COc1ccc(OC)c(N2CCN(C(=O)c3ccc(Cl)cc3)C(C)C2=O)c1 (racemic)
- IC50 [4]: 360 nM

Structure (SMILES): O=C1OC(c2ccc(F)cc2)CN1c1cccc(Cl)c1 (racemic)
- Stability (Liver [2]): 72 µL/min/mg
- IC50 [3]: 55 nM
- IC50 [4]: 23 nM

Structure (SMILES): CCn1cc(C(=O)N(C)C(C)c2ccc(F)cc2)c2ccccc21 (racemic)
- IC50 [4]: 47 nM

Structure (SMILES): CC1(C)C(c2ccc(F)cc2)OC(=O)N1c1cccc(C#N)c1 (racemic)
- IC50 [4]: 450 nM

Structure (SMILES): O=C1OC(c2ccccc2)CN1Cc1cc(O)c(Cl)cc1Cl (racemic)
- IC50 [3]: 1100 nM
- IC50 [4]: 12 nM

Structure (SMILES): C[C@H]1[C@H](c2ccc(F)cc2)OC(=O)N1c1cccc(C#N)c1
- MRT last [9]: 3.4 h
- inhibition in vivo at 3 mg/kg (Mus musculus [10]): 42%
- AUC(0-t) at 8 h [11]: 2080 ng·h/mL
- IC50 [3]: 8.7 nM
- bioavailability [8]: 87.2%
- IC50 [4]: 5.3 nM
- Stability (Liver [13]): 24 µL/min/mg

Structure (SMILES): N#Cc1cccc(N2C[C@H](c3ccc(F)cc3)OC2=O)c1
- Stability (Liver [2]): 4 µL/min/mg
- IC50 [3]: 60 nM
- IC50 [4]: 49 nM
- Stability (Liver [13]): 50 µL/min/mg

Structure (SMILES): C[C@H]1[C@H](c2ccc(F)cc2)OC(=O)N1c1cccc(C#N)c1 (racemic)
- IC50 [3]: 8.9 nM
- IC50 [4]: 13 nM

The remaining lines, values ahead:

- Stability (Liver [2]): 45 µL/min/mg
- IC50 [3]: 190 nM
- IC50 [4]: 150 nM
Structure (SMILES): O=C1OC(c2ccc(F)cc2)CN1c1ccccc1 (racemic)

- IC50 [3]: 18 nM
- IC50 [4]: 13 nM
Structure (SMILES): COc1ccc(OC)c(N2CC(c3ccc(F)cc3)OC2=O)c1 (racemic)

- Drug metabolism [1]: Metabolite_Detected
- Drug metabolism [12]: Metabolite_Detected
Structure (SMILES): O=C1OC(c2ccc(F)cc2)CN1c1cccc(OS(=O)(=O)O)c1 (centres undefined)

- IC50 [3]: 170 nM
- IC50 [4]: 78 nM
- Stability (Liver [13]): 94 µL/min/mg
Structure (SMILES): N#Cc1cccc(N2CC(c3ccc(F)cc3)OC2=O)c1 (racemic)

- IC50 [4]: 5800 nM
Structure (SMILES): C[C@@H]1[C@@H](c2ccc(F)cc2)OC(=O)N1c1cccc(C#N)c1

- Drug metabolism [1]: Metabolite_Detected
- Drug metabolism [12]: Metabolite_Detected
Structure (SMILES): O=C1OC(c2ccc(F)cc2)CN1c1cccc(O[C@@H]2O[C@H](CO)[C@@H](O)[C@H](O)[C@H]2O)c1 (some centres undefined)

- IC50 [4]: 39 nM
Structure (SMILES): Cn1c(=O)n(Cc2cc(O)c(Cl)cc2Cl)c2ccccc21

- Stability (Liver [2]): 21 µL/min/mg
- IC50 [4]: 410 nM
- Stability (Liver [13]): 7 µL/min/mg
Structure (SMILES): C[C@@H]1[C@H](c2ccc(F)cc2)OC(=O)N1c1cccc(C#N)c1 (racemic)
